Here are results for 1 compound from paper PMC9523306 (The Journal of Veterinary Medical Science, 2022).

Common to all, as to assay: Reverse transcription-PCR, right cerebral cortex
Type in all cases: in vivo, rat
Holding throughout (details): retinoic acid + MCAO animals; 5 mg/kg intraperitoneally for four days before MCAO; ratio of PCR product intensity to β-actin intensity; mean ± S.E.M., n=5

One test concerns Apolipoprotein A1 mRNA. The method in brief:
(§1)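 Male Sprague-Dawley rats (200–220 g). Test compound was given in PEG/0.9% NaCl/ethanol (70/20/10 by volume), and vehicle was solvent alone. The right MCA origin was occluded by intraluminal 4–0 nylon suture for 24 hr; shams had surgery without the suture. Total RNA from the right cortex (Trizol) was used, with 500 ng reverse-transcribed. PCR ran 28–30 cycles (94°C 30 sec, 54–56°C 30 sec, 72°C 1 min), then 1% agarose, UV, densitometry. Two-way ANOVA, Scheffe post-hoc.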

For test [1], the system named is Adenosylhomocysteinase mRNA. The method in brief: as §1
Test [2] concerns glycerol-3-phosphate dehydrogenase mRNA. The method in brief:
as §1

In test [3] the test system is Isocitrate dehydrogenase [NAD^+] subunit α mRNA. In a few lines: as §1
The subject of test [4] is heat shock protein 60 mRNA. The method in brief:
as §1

For test [5], the system named is Rab GDP dissociation inhibitor β mRNA. In a few lines: as §1

In the case of `CC1=C(/C=C/C(C)=C/C=C/C(C)=C/C(=O)O)C(C)(C)CCC1` [retinoic acid, Retinoic acid], the “Apolipoprotein A1 mRNA levels” value with Apolipoprotein A1 mRNA was found to be 1.13 ± 0.02. Also, the “Adenosylhomocysteinase mRNA levels” value in test [1] is 1.28 ± 0.06. For the same compound, the “Expression levels of glycerol-3-phosphate dehydrogenase mRNA” value in test [2] came to 0.91 ± 0.02. Besides, the “Isocitrate dehydrogenase [NAD^+] subunit α mRNA levels” value in test [3] amounted to 1.36 ± 0.05. Besides, the “Expression levels of heat shock protein 60 mRNA” value in test [4] came out at 0.95 ± 0.05. In test [5], the “Rab GDP dissociation inhibitor β mRNA levels” value is 1.02 ± 0.02.
